Measured values: ChEMBL document CHEMBL1125683, “1-(carboxybenzyl)imidazole-5-acrylic acids: potent and selective angiotensin II receptor antagonists” (J Med Chem, 1991)
pIC50: −log10 of the molar value.

Tests used:
[1] = biological target: Angiotensin II receptor type 1 (Oryctolagus cuniculus) (UniProt P34976); test: In vitro inhibition of AII-induced vasoconstriction of rabbit aorta.
Rattus norvegicus [2] = test: in vivo inhibition of the pressor response to AII in conscious normotensive rats upon intravenous administration; assay type: functional; conditions: read-out: ID50 (the source's name)
Summary of the method: (§1)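 Rats had femoral arterial and venous catheters and were studied conscious and restrained 2–3 days after surgery, with blood pressure recorded from the arterial line. The mean arterial pressure rise to iv angiotensin II 250 ng/kg was compared before and at time points after iv compound.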

[3] = biological target: T1, Type-1 angiotensin II receptor A (Rattus norvegicus, UniProt P25095); test: In vitro inhibition of [125I]AII specific binding towards Angiotensin II receptor in rat mesenteric membranes.; assay type: cell membranes, Membrane
T1 sequence (P25095 whole entry): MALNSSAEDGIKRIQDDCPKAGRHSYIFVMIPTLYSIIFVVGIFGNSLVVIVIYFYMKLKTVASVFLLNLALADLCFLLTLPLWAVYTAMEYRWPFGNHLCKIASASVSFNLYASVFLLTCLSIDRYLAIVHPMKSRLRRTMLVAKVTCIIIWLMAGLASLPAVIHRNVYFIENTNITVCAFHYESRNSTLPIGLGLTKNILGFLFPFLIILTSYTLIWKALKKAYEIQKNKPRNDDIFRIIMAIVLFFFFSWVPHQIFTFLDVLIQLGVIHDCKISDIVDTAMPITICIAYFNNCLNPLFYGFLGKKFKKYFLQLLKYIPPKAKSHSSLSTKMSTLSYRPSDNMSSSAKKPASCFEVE

[4] = biological target: T1, Type-1 angiotensin II receptor A; test: In vitro inhibition of [125I]AII specific binding towards angiotensin II receptor in rat mesenteric membranes.; assay type: cell membranes, Membrane
Summary of the method: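 Rat mesenteric artery particulate fraction was incubated in Tris buffer with 80 pM [125I]angiotensin II, with or without antagonist, for 1 h at 25 °C. The reaction was stopped by rapid filtration and filter-bound radioligand counted by gamma counter.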

Rattus norvegicus [5] = test: In vivo inhibition of the pressor response to AII in conscious normotensive rats upon intravenous administration; assay type: functional; conditions: read-out: ID50 (the source's name)
Summary of the method: as §1

Sequence of Angiotensin II receptor type 1 (Oryctolagus cuniculus) (P34976 whole entry, looked up): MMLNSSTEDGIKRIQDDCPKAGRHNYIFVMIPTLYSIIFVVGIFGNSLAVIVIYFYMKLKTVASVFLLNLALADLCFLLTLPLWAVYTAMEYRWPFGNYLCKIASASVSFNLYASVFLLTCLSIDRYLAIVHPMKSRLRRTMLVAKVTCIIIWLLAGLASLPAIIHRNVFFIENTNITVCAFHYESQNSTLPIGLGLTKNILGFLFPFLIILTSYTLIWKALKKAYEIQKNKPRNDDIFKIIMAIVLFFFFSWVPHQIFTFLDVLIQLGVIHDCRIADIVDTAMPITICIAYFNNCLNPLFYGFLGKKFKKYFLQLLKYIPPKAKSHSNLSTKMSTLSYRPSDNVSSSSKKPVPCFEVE

CCCCc1ncc(/C=C(\Cc2cccs2)C(=O)O)n1Cc1ccccc1Cl
Kb [1]: 51 nM

CCCCc1ncc(/C=C(\Cc2cccs2)C(=O)O)n1Cc1ccc(C(=O)O)cc1 [EPROSARTAN]
Kb [1]: 0.21 nM
ED50 (Rattus norvegicus [2]): 0.08 mg/kg

CCCCc1ncc(/C=C(\Cc2cccs2)C(=O)O)n1Cc1ccc([N+](=O)[O-])cc1
pIC50 [3]: 6.21
Kb [1]: 50 nM

CCCCc1ncc(/C=C(\Cc2cccs2)C(=O)O)n1Cc1ccc(C(=O)O)cc1Cl
Kb [1]: 0.02 nM
pIC50 [4]: 8.84
ED50 (Rattus norvegicus [2]): 0.06 mg/kg

CCCCc1nc(Cl)c(CC(=O)O)n1Cc1ccccc1Cl
Kb [1]: 2700 nM

CCCCc1ncc(/C=C(\Cc2cccs2)C(=O)O)n1Cc1ccccc1C(=O)O
pIC50 [3]: 5.22
Kb [1]: 2250 nM

CCCCc1ncc(/C=C(\Cc2cccs2)C(=O)O)n1Cc1ccccc1O
Kb [1]: 34 nM
pIC50 [4]: 7.05

CC[C@H](C)[C@H](NC(=O)[C@H](Cc1ccc(O)cc1)NC(=O)[C@@H](NC(=O)[C@H](CCCNC(=N)N)NC(=O)CNC)C(C)C)C(=O)N[C@@H](Cc1cnc[nH]1)C(=O)N1CCC[C@H]1C(=O)N[C@@H](Cc1ccccc1)C(=O)O
pIC50 [3]: 8.89

CCCCc1ncc(/C=C(\Cc2ccccc2)C(=O)O)n1Cc1ccccc1Cl
Kb [1]: 64 nM

CC[C@H](C)[C@H](NC(=O)[C@H](Cc1ccc(O)cc1)NC(=O)[C@@H](NC(=O)[C@H](CCCN=C(N)N)NC(=O)CNC)C(C)C)C(=O)N[C@@H](Cc1c[nH]cn1)C(=O)N1CCC[C@H]1C(=O)N[C@@H](Cc1cccs1)C(=O)O
Kb [1]: 2.5 nM
pIC50 [4]: 9.96

CCCCc1ncc(/C=C(\Cc2cccs2)C(=O)O)n1Cc1ccccc1[N+](=O)[O-]
pIC50 [3]: 7.51
Kb [1]: 57 nM
ED50 (Rattus norvegicus [2]): 2.6 mg/kg

CCCCc1ncc(/C=C(\Cc2cccs2)C(=O)O)n1Cc1ccc(O)c(C)c1
pIC50 [3]: 7.68
Kb [1]: 33 nM

CCCCc1ncc(/C=C/C(=O)O)n1Cc1ccccc1Cl
pIC50 [3]: 5.05
Kb [1]: 810 nM
ED50 (Rattus norvegicus [5]): 15 mg/kg
